Source: ChEMBL document CHEMBL1125613, “Synthesis, receptor binding, and tissue distribution of 7 alpha- and 11 beta-substituted (17 alpha,20E)- and (17 alpha,20Z)-21-[125I]iodo-19-norpregna-1,3,5(10),20-tetraene-3,17-diols” (J Med Chem, 1991)

What follows are compounds tested against Estrogen receptor (Mus musculus) (UniProt O08537+P19785) (assay: Relative binding affinity for murine cytoplasmic estrogen receptor as displacement of [3H]estradiol). Settings: not given.
Assay type: protein assay
Summary of the method: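 Murine uterine cytoplasmic extract incubated 18 h at 0–4 °C with 20 nM [3H]estradiol, with or without competitor at 2 nM to 20 μM. Concentration for 50% competition of specific binding was read from the curve. RBA = 100 × ratio of estradiol to competitor concentration at 50% competition. Mean of three experiments.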

Sequence of Estrogen receptor (Mus musculus) (O08537 whole entry, looked up): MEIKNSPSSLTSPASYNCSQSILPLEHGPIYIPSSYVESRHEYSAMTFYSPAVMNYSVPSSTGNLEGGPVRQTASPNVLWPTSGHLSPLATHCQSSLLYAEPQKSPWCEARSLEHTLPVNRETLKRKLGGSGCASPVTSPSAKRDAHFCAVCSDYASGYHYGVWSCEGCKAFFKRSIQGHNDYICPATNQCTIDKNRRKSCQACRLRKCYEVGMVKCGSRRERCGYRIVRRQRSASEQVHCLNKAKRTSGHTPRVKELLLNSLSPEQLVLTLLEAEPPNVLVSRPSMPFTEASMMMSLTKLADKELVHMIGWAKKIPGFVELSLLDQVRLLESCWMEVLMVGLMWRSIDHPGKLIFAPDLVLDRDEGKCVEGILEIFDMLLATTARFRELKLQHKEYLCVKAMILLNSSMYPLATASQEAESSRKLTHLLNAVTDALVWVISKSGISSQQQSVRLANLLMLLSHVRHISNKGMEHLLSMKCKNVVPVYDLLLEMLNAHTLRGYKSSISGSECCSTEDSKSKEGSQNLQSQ
Sequence of Estrogen receptor (Mus musculus) (P19785 whole entry, looked up): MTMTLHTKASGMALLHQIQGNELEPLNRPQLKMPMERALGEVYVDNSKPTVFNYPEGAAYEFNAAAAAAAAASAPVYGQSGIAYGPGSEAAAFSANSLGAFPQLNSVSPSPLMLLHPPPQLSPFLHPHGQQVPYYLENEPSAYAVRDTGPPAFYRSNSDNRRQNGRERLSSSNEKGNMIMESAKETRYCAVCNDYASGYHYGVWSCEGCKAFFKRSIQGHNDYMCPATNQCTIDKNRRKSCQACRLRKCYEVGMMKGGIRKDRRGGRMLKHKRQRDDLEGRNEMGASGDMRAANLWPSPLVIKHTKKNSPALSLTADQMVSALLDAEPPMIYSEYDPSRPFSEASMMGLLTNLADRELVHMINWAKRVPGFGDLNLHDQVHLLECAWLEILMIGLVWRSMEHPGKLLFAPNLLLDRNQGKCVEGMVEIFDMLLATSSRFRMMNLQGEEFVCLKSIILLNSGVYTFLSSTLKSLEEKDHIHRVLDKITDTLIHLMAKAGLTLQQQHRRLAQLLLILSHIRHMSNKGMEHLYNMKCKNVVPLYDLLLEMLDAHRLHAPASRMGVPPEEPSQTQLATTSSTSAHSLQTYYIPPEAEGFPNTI

relative binding affinity (RBA) | Structure (SMILES)
13.5 | C=C[C@]1(O)CC[C@H]2[C@@H]3CCc4cc(O)ccc4[C@H]3[C@@H](OC)C[C@@]21C
32 | CO[C@H]1C[C@@]2(C)[C@@H](CC[C@@]2(O)/C=C\I)[C@@H]2CCc3cc(O)ccc3[C@H]21
15.3 | C#C[C@]1(O)CC[C@H]2[C@@H]3CCc4cc(O)ccc4[C@H]3[C@@H](OC)C[C@@]21C
43.2 | C[C@@H]1Cc2cc(O)ccc2[C@H]2CC[C@@]3(C)[C@@H](CC[C@@]3(O)/C=C/I)[C@H]12
73.1 | C#C[C@]1(O)CC[C@H]2[C@@H]3[C@H](C)Cc4cc(O)ccc4[C@H]3CC[C@@]21C
21.6 | CCO[C@H]1C[C@@]2(C)[C@@H](CC[C@@]2(O)/C=C/I)[C@@H]2CCc3cc(O)ccc3[C@H]21
44.9 | C[C@@H]1Cc2cc(O)ccc2[C@H]2CC[C@@]3(C)[C@@H](CC[C@@]3(O)/C=C\I)[C@H]12
58.1 | C=C[C@]1(O)CC[C@H]2[C@@H]3[C@H](C)Cc4cc(O)ccc4[C@H]3CC[C@@]21C
32.8 | C[C@]12CC[C@@H]3c4ccc(O)cc4CC[C@H]3[C@@H]1CC[C@@]2(O)/C=C/I
27.7 | CO[C@H]1C[C@@]2(C)[C@@H](CC[C@@]2(O)/C=C/I)[C@@H]2CCc3cc(O)ccc3[C@H]21
30.8 | CCO[C@H]1C[C@@]2(C)[C@@H](CC[C@@]2(O)/C=C\I)[C@@H]2CCc3cc(O)ccc3[C@H]21
21 | C#C[C@]1(O)CC[C@H]2[C@@H]3CCc4cc(O)ccc4[C@H]3[C@@H](OCC)C[C@@]21C
46.7 | C[C@]12CC[C@@H]3c4ccc(O)cc4CC[C@H]3[C@@H]1CC[C@@]2(O)/C=C\I

Species on record: Rattus norvegicus
Assay: Biodistribution studied in the ovaries of immature Fischer female rats at 5 hour
Assay type: ADME, organism-based, Female gonad
Settings: in vivo
Summary of the method: (§1)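 Immature female Fischer rats (24 days old, 55–60 g), unanesthetized in retention cages, given 3 μCi (111 kBq) nca 125I-labeled steroid in 200 μL via lateral tail vein. Vehicle was 9% ethanol in saline with 1% Tween-80, filtered 0.22 μm. Killed at 5 h under ether; tissues KCl-washed, blotted, weighed, gamma-counted; % ID/g, average of 4–5 rats, % CV.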

Concentration [%] | Structure (SMILES)
2.91 | C[C@@H]1Cc2cc(O)ccc2[C@H]2CC[C@@]3(C)[C@@H](CC[C@@]3(O)/C=C/[125I])[C@H]12

Species on record: Rattus norvegicus
Assay: Biodistribution studied in the adrenals of immature Fischer female rats at 5 hour
Assay type: ADME, organism-based, Adrenal gland
Settings: in vivo
Summary of the method: as §1

Concentration [%] | Structure (SMILES)
0.88 | C[C@@H]1Cc2cc(O)ccc2[C@H]2CC[C@@]3(C)[C@@H](CC[C@@]3(O)/C=C\[125I])[C@H]12
